Laboratory results reported in ChEMBL document CHEMBL1133602, “A study of the relationship between biological activity and prolyl amide isomer geometry in oxytocin using 5-tert-butylproline to augment the Cys(6)-Pro(7) amide cis-isomer population” (J Med Chem, 2000).
pEC50, pKi: −log10 of the molar value. Numbered stars: 1 amine (or outer) side, 2 acyl side, 3 side chain; on linkers, the order of the positions; unused ones are H or OH. Bridge positions count the residues as written; N and C are the ends. Square brackets hold non-standard residues; d marks the D form. Peptide text beside a SMILES is read from it. X3 = CC(C)(C)[C@H]1CC[C@@H](C(=O)[*:2])N1[*:1]; X1 = CC(C)(C)C1CC[C@@H](C(=O)[*:2])N1[*:1]; Mpa = O=C(O)CCS

Key:
Rattus norvegicus [1] = organism: Rattus norvegicus; assay: Effective concentration in rat in the absence of Magnesium; format: functional, organism-based
In short: (§1)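 Isolated uterus from estrogen-primed rats (24-48 h) in Munsick solution, either without magnesium or with 1 mM Mg2+. Antagonist added 1 min before a standard oxytocin dose. EC50 is the concentration that cuts the response to a 2x agonist dose down to that of dose x; pA2 is its negative log. Uteri from 3-5 rats.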

Rattus norvegicus [2] = organism: Rattus norvegicus; assay: Effective concentration in rat in the presence of 1 mM of Magnesium; format: functional, organism-based; in short: as §1
Oxytocin receptor = molecular target: T1, Oxytocin receptor (Rattus norvegicus, UniProt P70536); assay: Binding affinity against oxytocin receptor
T1 sequence (P70536 whole entry): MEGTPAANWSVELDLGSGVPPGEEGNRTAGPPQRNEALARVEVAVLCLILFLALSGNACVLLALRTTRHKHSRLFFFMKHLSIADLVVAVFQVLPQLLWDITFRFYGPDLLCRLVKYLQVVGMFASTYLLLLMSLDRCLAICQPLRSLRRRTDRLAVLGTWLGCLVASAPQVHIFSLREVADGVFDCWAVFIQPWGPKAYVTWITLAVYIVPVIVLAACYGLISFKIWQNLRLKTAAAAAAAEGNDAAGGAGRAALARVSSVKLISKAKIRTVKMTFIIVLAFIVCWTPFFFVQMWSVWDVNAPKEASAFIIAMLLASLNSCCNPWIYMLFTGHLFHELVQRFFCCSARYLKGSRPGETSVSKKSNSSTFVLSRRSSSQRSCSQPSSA
In short: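 Crude rat uterine membrane fraction incubated with [3H]oxytocin (2 nM) plus peptide at 0.1-10000 nM, 30 min at 35 °C. Buffer was 50 mM HEPES pH 7.6 with 10 mM MnCl2 and 1 mg/mL bovine serum albumin. Bound and free separated by rapid filtration.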

Rattus norvegicus [3] = organism: Rattus norvegicus; assay: Compound was evaluated for the pressor activity in rat; format: functional
In short: (§2)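 Male rats (220-260 g) under urethane, pretreated with phenoxybenzamine in two doses. Femoral vein cannulated for dosing and carotid artery for blood pressure. After about 30 min stabilization, i.v. bolus doses of standard or analogue given in random order. Standard curve spanned 2 × 10-5 - 2 × 10-4 mg/kg. Activity set against the standard, 3-4 animals per analogue.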

Rattus norvegicus [4] = organism: Rattus norvegicus; assay: In Vitro evaluation for the uterotonic activity in rat in the absence of Magnesium; format: functional
In short: (§3)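 Isolated uterus from rats estrogenized 24-48 h beforehand, in Munsick solution without magnesium or with 1 mM Mg2+, oxytocin as standard. Single doses given in random order with bath changed after each response and at least 5 min between doses; cumulative doubling doses given at 1-min intervals. IU/mg from threshold doses against standard, EC50 from the curves. Uteri from 3-5 rats.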

Rattus norvegicus [5] = organism: Rattus norvegicus; assay: In Vitro evaluation for the uterotonic activity in rat in the presence of 1 mM of Magnesium; format: functional; in short: as §3
Rattus norvegicus [6] = organism: Rattus norvegicus; assay: Compound was evaluated for the pressor activity; format: functional; in short: as §2

pEC50 (Rattus norvegicus [1]) | pEC50 (Rattus norvegicus [2]) | pKi (Oxytocin receptor) | SMILES | Activity (Rattus norvegicus [3]) [IU/mg] | Activity (Rattus norvegicus [4]) [IU mg-1] | Activity (Rattus norvegicus [5]) [IU mg-1] | Activity (Rattus norvegicus [6]) [IU/mg]
6.82 | 6.35 | 5.84 | CC[C@H](C)[C@@H]1NC(=O)[C@H](Cc2ccc(O)cc2)NC(=O)[C@@H](N)CSSC[C@@H](C(=O)N2[C@H](C(=O)N[C@@H](CC(C)C)C(=O)NCC(N)=O)CC[C@@H]2C(C)(C)C)NC(=O)[C@H](CC(N)=O)NC(=O)[C@H](CCC(N)=O)NC1=O (H-CYIQNC[X3]LG-NH2; disulfide 1-6) [listing 1 of 2 here] | – | – | – | –
– | – | – | CC[C@H](C)[C@@H]1NC(=O)[C@H](Cc2ccc(O)cc2)NC(=O)[C@@H](N)CSSC[C@@H](C(=O)N2[C@H](C(=O)N[C@@H](CC(C)C)C(=O)NCC(N)=O)CC[C@@H]2C(C)(C)C)NC(=O)[C@H](CC(N)=O)NC(=O)[C@H](CCC(N)=O)NC1=O (H-CYIQNC[X3]LG-NH2; disulfide 1-6) [listing 2 of 2 here] | 0 | 1.8 | 0.5 | –
7.30 | 7.12 | 6.62 | CC[C@H](C)[C@@H]1NC(=O)[C@H](Cc2ccc(O)cc2)NC(=O)CCSSC[C@@H](C(=O)N2C(C(C)(C)C)CC[C@H]2C(=O)N[C@@H](CC(C)C)C(=O)NCC(N)=O)NC(=O)[C@H](CC(N)=O)NC(=O)[C@H](CCC(N)=O)NC1=O (stereo partly specified) ([Mpa]YIQNC[X1]LG-NH2; disulfide 1-6) | 0 | 6.1 | 3 | –
– | – | 8.49 | CC[C@H](C)[C@@H]1NC(=O)[C@H](Cc2ccc(O)cc2)NC(=O)CCSSC[C@@H](C(=O)N2CCC[C@H]2C(=O)N[C@@H](CC(C)C)C(=O)NCC(N)=O)NC(=O)[C@H](CC(N)=O)NC(=O)[C@H](CCC(N)=O)NC1=O [DEMOXYTOCIN] | – | 837 | 760 | 1.5
9.22 | 9.30 | – | CC[C@H](C)[C@@H]1NC(=O)[C@H](Cc2ccc(O)cc2)NC(=O)[C@@H](N)CSSC[C@@H](C(=O)N2CCC[C@H]2C(=O)N[C@@H](CC(C)C)C(=O)NCC(N)=O)NC(=O)[C@H](CC(N)=O)NC(=O)[C@H](CCC(N)=O)NC1=O [OXYTOCIN] | 5 | 450 | 450 | –
